Experimental data as given in ChEMBL document CHEMBL4706706, “Structure-activity relationship and mechanistic studies for a series of cinnamyl hydroxamate histone deacetylase inhibitors” (Bioorg Med Chem, 2021).
Active and inactive are the calls of the source. No cut-off for these calls is given here.

How the values were obtained:
Jurkat [1] = assay: Cytotoxicity against human Jurkat cells assessed as reduction in cell proliferation at IC50 measured after 48 hrs by Ki-67 staining based fluorescence assay; format: functional
Method in brief: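 Ki-67 stained per kit instructions; mean fluorescence intensity by flow cytometry, normalized to untreated cells; at least three independent experiments, ANOVA with Bonferroni post-test.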

Jurkat [2] = assay: Induction of apoptosis in human Jurkat cells assessed as viable cells at 0.5 times IC50 measured after 48 hrs by Annexin V-FITC/7AAD staining based flow cytometry (reference value: 85.2%); format: functional
HCT-116 = assay: Cytotoxicity against human HCT-116 cells assessed as reduction in cell viability measured after 72 hrs by MTT assay; format: functional, cell-based; settings: HCT-116, 72 h
MCF7 = assay: Cytotoxicity against human MCF7 cells assessed as reduction in cell viability measured after 72 hrs by MTT assay; format: functional, cell-based; settings: MCF7, 72 h
Jurkat [3] = assay: Cytotoxicity against human Jurkat cells assessed as reduction in cell viability measured after 72 hrs by MTT assay; format: functional, cell-based
NAMALVA [4] = assay: Cytotoxicity against human NAMALVA cells assessed as reduction in cell viability measured after 72 hrs by MTT assay; format: functional, cell-based
[5] = Cytotoxicity against human HS5 cells assessed as reduction in cell viability measured after 72 hrs by MTT assay; format: ADME, cell-based; settings: HS5, 72 h
Jurkat [6] = assay: Cytotoxicity against human Jurkat cells assessed as reduction in cell viability MTT assay; format: functional, cell-based; settings: time 24-72 hrs, TDE = time-dependent effect
Method in brief: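 Jurkat cells (2 × 10^4/well) in RPMI with 10% FBS and 1% penicillin–streptomycin, exposed 24, 48 and 72 h to compound (0.0032–50 μM); 1% DMSO as negative control. MTT at 0.5 mg/mL final for 3 h, formazan dissolved in 0.1 N HCl/isopropanol. IC50 with 95% confidence intervals from sigmoidal nonlinear regression; mean ± SEM.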

Jurkat [7] = assay: Cytotoxicity against human Jurkat cells assessed as reduction in cell viability measured after 24 hrs MTT assay; format: functional, cell-based
Jurkat [8] = assay: Cytotoxicity against human Jurkat cells assessed as reduction in cell viability measured after 48 hrs MTT assay; format: functional, cell-based
Jurkat [9] = assay: Induction of apoptosis in human Jurkat cells assessed as early apoptotic cells at 0.5 times IC50 measured after 48 hrs by Annexin V-FITC/7AAD staining based flow cytometry (reference value: 6.05%); format: functional
Jurkat [10] = assay: Induction of apoptosis in human Jurkat cells assessed as late apoptotic cells at 0.5 times IC50 measured after 48 hrs by Annexin V-FITC/7AAD staining based flow cytometry (reference value: 6.77%); format: functional
Jurkat [11] = assay: Induction of apoptosis in human Jurkat cells assessed as necrotic cells at 0.5 times IC50 measured after 48 hrs by Annexin V-FITC/7AAD staining based flow cytometry (reference value: 0.23%); format: functional
NAMALVA [12] = assay: Induction of apoptosis in human NAMALVA cells assessed as viable cells at 0.5 times IC50 measured after 48 hrs by Annexin V-FITC/7AAD staining based flow cytometry (reference value: 90.4%); format: functional
NAMALVA [13] = assay: Induction of apoptosis in human NAMALVA cells assessed as early apoptotic cells at 0.5 times IC50 measured after 48 hrs by Annexin V-FITC/7AAD staining based flow cytometry (reference value: 5.07%); format: functional
NAMALVA [14] = assay: Induction of apoptosis in human NAMALVA cells assessed as late apoptotic cells at 0.5 times IC50 measured after 48 hrs by Annexin V-FITC/7AAD staining based flow cytometry (reference value: 3.52%); format: functional
NAMALVA [15] = assay: Induction of apoptosis in human NAMALVA cells assessed as necrotic cells at 0.5 times IC50 measured after 48 hrs by Annexin V-FITC/7AAD staining based flow cytometry (reference value: 1.05%); format: functional
[16] = biological target: T1, Protein deacetylase HDAC6 (Homo sapiens) (UniProt Q9UBN7); assay: Inhibition of HDAC6 in human Jurkat cells assessed as increase in acetylated alpha-tubulin expression at IC50 measured after 48 hrs by Western blot analysis; format: cell-based
T1 sequence (whole entry): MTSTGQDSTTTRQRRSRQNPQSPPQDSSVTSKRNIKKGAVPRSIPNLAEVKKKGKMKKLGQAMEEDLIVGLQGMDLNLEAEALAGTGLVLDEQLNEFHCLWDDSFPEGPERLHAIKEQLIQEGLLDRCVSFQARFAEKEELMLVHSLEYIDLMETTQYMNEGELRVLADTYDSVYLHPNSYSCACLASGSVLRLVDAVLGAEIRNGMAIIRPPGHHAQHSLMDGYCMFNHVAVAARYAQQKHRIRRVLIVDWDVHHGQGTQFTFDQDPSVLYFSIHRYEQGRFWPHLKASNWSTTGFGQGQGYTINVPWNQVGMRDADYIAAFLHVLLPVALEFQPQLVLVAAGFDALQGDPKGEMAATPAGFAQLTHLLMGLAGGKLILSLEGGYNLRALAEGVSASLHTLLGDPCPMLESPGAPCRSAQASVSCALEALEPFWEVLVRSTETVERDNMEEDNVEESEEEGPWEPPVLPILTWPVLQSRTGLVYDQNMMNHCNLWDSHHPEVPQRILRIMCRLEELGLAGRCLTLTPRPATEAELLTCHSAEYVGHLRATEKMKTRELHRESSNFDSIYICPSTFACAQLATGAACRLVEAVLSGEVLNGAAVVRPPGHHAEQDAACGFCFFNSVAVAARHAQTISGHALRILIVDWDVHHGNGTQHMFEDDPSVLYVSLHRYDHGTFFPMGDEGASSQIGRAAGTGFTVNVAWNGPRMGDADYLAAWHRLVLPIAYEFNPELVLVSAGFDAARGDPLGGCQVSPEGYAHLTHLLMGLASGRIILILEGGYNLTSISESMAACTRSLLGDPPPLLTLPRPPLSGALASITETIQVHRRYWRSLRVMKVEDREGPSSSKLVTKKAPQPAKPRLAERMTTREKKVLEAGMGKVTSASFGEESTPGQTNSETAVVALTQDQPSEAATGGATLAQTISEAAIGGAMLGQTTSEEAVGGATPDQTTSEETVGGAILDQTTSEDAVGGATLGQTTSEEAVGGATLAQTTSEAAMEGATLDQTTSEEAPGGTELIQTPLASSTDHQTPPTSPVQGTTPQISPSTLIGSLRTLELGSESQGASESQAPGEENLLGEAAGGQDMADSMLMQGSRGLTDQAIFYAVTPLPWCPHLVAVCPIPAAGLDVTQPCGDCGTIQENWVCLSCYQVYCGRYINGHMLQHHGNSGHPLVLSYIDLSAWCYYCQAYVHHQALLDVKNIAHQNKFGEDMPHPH

[17] = biological target: T1, Protein deacetylase HDAC6 (Homo sapiens); assay: Inhibition of HDAC6 in human NAMALVA cells assessed as increase in acetylated alpha-tubulin expression at IC50 measured after 48 hrs by Western blot analysis; format: cell-based
[18] = biological target: T2, Histone deacetylase (Homo sapiens) (UniProt Q13547+O15379+Q9UBN7+Q92769+Q9UQL6+Q8WUI4+Q9BY41+Q96DB2+P56524+Q9UKV0+Q969S8); assay: Inhibition of HDAC in human Jurkat cells assessed as increase in gammaH2AX expression at IC50 measured after 48 hrs by Western blot analysis; format: cell-based
[19] = biological target: T2, Histone deacetylase (Homo sapiens); assay: Inhibition of HDAC in human NAMALVA cells assessed as increase in gammaH2AX expression at IC50 measured after 48 hrs by Western blot analysis; format: cell-based
Jurkat [20] = assay: Effect on phosphoserine expression in human Jurkat cells at IC50 measured after 48 hrs by Western blot analysis; format: functional, cell-based
Jurkat [21] = assay: Effect on phosphotyrosine expression in human Jurkat cells at IC50 measured after 48 hrs by Western blot analysis; format: functional, cell-based
NAMALVA [22] = assay: Effect on phosphoserine expression in human NAMALVA cells at IC50 measured after 48 hrs by Western blot analysis; format: functional, cell-based
NAMALVA [23] = assay: Effect on phosphotyrosine expression in human NAMALVA cells at IC50 measured after 48 hrs by Western blot analysis; format: functional, cell-based
[24] = biological target: T2, Histone deacetylase (Homo sapiens); assay: Inhibition of HDAC in human HeLa cell nuclear extracts at 100 uM relative to control; format: subcellular; settings: Nucleus
Method in brief: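 Total HDAC activity measured with HeLa nuclear extract as enzyme source; single dose of 100 µM run in duplicate.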

[25] = biological target: T3, Protein deacetylase HDAC6 (Homo sapiens, UniProt Q9UBN7); assay: Inhibition of recombinant human full-length N-terminal GST-tagged HDAC6 (1 to 1215 residues) expressed in baculovirus infected Sf9 insect cells using RHKK(Ac)AMC as substrate preincubated for 5 to 10 mins followed by substrate addition and measured after 2 hrs by fluorescence assay
T3 sequence (Q9UBN7 whole entry): T1 sequence (whole entry)

[26] = Selectivity index, ratio of IC50 for human HS5 cells to IC50 for human Jurkat cells
[27] = Selectivity index, ratio of IC50 for human HS5 cells to IC50 for human NAMALVA cells
[28] = Selectivity ratio of IC50 for human HCT-116 cells to IC50 for human Jurkat cells; format: functional
[29] = Selectivity ratio of IC50 for human HCT-116 cells to IC50 for human NAMALVA cells; format: functional

inhibition [16]	inhibition [17]	inhibition [18]	SMILES	Activity (Jurkat [1])	Activity (Jurkat [2]) [%]	IC50 (HCT-116) [µM]	IC50 (MCF7) [µM]	IC50 (Jurkat [3]) [µM]	IC50 (NAMALVA [4]) [µM]	IC50 [5] [µM]	Activity (Jurkat [6])	IC50 (Jurkat [7]) [µM]	IC50 (Jurkat [8]) [µM]	Activity (Jurkat [9]) [%]	Activity (Jurkat [10]) [%]	Activity (Jurkat [11]) [%]	Activity (NAMALVA [12]) [%]	Activity (NAMALVA [13]) [%]	Activity (NAMALVA [14]) [%]	Activity (NAMALVA [15]) [%]	other results
Active	Active	Active	O=C(/C=C/c1ccc(NC(=O)Nc2ccc(Cl)cc2)cc1)NO	Active	88.4	29.9	> 50	0.04	0.2	1.7	Tde	2.6	0.6	7.92	4.28	0.28	72.5	17.9	8.85	0.68	inhibition [19]: Active; inhibition (Jurkat [20]): inactive; inhibition (Jurkat [21]): inactive; inhibition (NAMALVA [22]): inactive; inhibition (NAMALVA [23]): inactive; inhibition [24]: 93%; IC50 [25]: 0.0081 µM
			COc1ccc(NC(=O)Nc2ccc(CCC(=O)NO)cc2)cc1			31	> 50	2.8	1.99												
			O=C(CCc1ccc(NC(=O)Nc2ccccc2)cc1)NO			16.2	> 50	1.59	0.78												
			O=C(Nc1ccc(C(=O)NO)cc1)Nc1ccc([N+](=O)[O-])cc1			28.4	> 50	12.7	13.2												
Active	Active	Active	O=C(/C=C/c1ccc(NC(=O)Nc2ccccc2)cc1)NO	Active	87.4	6.49	> 50	0.16	0.3	1	Tde	2.7	1.2	7.03	4.39	0.31	81.4	12.4	5.2	1.05	Ratio IC50 [26]: 6; Ratio IC50 [27]: 3; Ratio IC50 [28]: 41; Ratio IC50 [29]: 22; inhibition [19]: Active; inhibition (Jurkat [20]): inactive; inhibition (Jurkat [21]): inactive; inhibition (NAMALVA [22]): inactive; inhibition (NAMALVA [23]): inactive
